STAT1 act – STAT1 signaling activators, primary screen, cell-based, HTS, luciferase reporter; activation (% of control), % at 5.5 µM; NIH 3T3 STAT1-luciferase reporter, IFN-gamma, luminescence; 100% = IFN-gamma alone, no compound; 2.6% of 200,000 active;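 active means activation above the screen-wide mean activation plus 3 SD, cut at about 130% in these data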
STAT1 inh – STAT1 signaling inhibitors, primary screen, cell-based, HTS, luciferase reporter; NIH 3T3 STAT1-luciferase reporter, IFN-gamma, luminescence; inhibition, % at 5.5 µM; 0.35% of 200,000 active; AID 920, 2007;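 active means inhibition above a set limit, the mean inhibition across all tested compounds plus 3 SD, cut at about 34% in these data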
STAT3 inh – IL-6 driven STAT3 reporter inhibitors, primary screen, U3A cells, luciferase, luminescence, MLSCN library; IL-6 STAT3-luciferase reporter; host cell line lacks STAT1; inhibition, % at 5.5 µM; 0.89% of 190,000 active;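 active means inhibition above the mean inhibition across all screened compounds plus 3 SD, cut at about 44% in these data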
NF-kB expr up – activators of NF-kB expression in neurons, primary screen, cell-based, HTS | 1.6% of 190,000 active | AID 1239, 2008 | human neuronal cells, NF-kB reporter expression; hits give high values | fold change at 12.5 µM; in the data active means fold change above about 3.3
STAT3 act – IL-6 driven STAT3 reporter potentiators, primary screen, U3A cells, luciferase, luminescence, MLSCN library | IL-6 STAT3-luciferase reporter; 100% = signal with IL-6 EC80 alone | activation (% of control), % at 5.6 µM | 0.91% of 190,000 active;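 active means activation above the screen-wide mean of compound activation plus 3 SD, cut at about 130% in these data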
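Material: STAT3-luciferase reporter U3A cells; Probe or stimulus: IL-6 (33 ng/mL); Incubation: compound pre-incubation 1 h before IL-6, then 6 h stimulation at 37 °C; Technique: luminescence from STAT3-driven luciferase reporter; Evaluation: % activation versus median of IL-6-stimulated wells; Controls: IL-6-only high control.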
APP 5'UTR act – activators of APP 5'UTR luciferase reporter, primary screen, SH-SY5Y cells | activation, % at 2 µM | 1% of 190,000 active | SH-SY5Y APP 5'UTR luciferase reporter, luminescence; zero percent = DMSO vehicle wells;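 active means activation above a set limit, based on mean plus 3 SD of controls, cut at about 140% in these data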
STAT1 act conf – STAT1 signaling activators, confirmation, cell-based, HTS, luciferase reporter; shares compounds with STAT1 act; NIH 3T3 STAT1-luciferase reporter, IFN-gamma potentiation, luminescence; 100% = IFN-gamma EC80 alone, no compound; activation (% of control), % at 5.7 µM; 97% of 1,200 active; AID 1262, 2008;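 active means activation above a set limit carried over from the earlier primary STAT1 screen, cut at about 140% in these data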
NFkB act STAT1ct – NF-kB reporter activators, TNF-alpha stimulated, counter-screen for STAT1 activator project, cell-based, HEK293T, luciferase luminescence | shares compounds with STAT1 act | 100% = TNF-alpha with vehicle only | activation (% of control), % at 5.7 µM | 43% of 1,200 active | AID 1306, 2008;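 active means activation above the mean of solvent-only control wells plus 3 SD, set per campaign, cut at about 130% in these data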;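 further: TNF-alpha given at a submaximal dose yielding about 80% of full reporter signal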
STAT3 act STAT1c – STAT3 reporter activation by STAT1 hits, confirmation, counter-screen for STAT1 activator project, U3A cells, luciferase, luminescence; 46% of 1,200 active; IL-6; cells lack STAT1; 100 = IL-6 alone, no compound effect; activation (% of control), % at 5.7 µM; shares compounds with STAT1 act;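 active means activation above the solvent-only control well mean plus 3 SD, set per plate batch, cut at about 110% in these data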;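 further: higher means more STAT3 reporter activation so hits are non-selective activators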
Of the large screens only hits and unclear results are named; the others gave an inactive call (follow-up assays come after a bar, where shown). An excerpt weighted towards active compounds, which were near 5.1% of everything screened.

O=C(CC1Nc2ccccc2NC1=O)c1ccccc1 (stereo not given)	STAT1 act 156 | STAT1 act conf 206 | NFkB act STAT1ct inactive | STAT3 act STAT1c 165
O=C(/C=C/Nc1ccccc1F)c1ccc(Br)cc1	STAT1 act 182.2, NF-kB expr up 8.75, APP 5'UTR act 224.2 | STAT1 act conf 238.7 | NFkB act STAT1ct inactive | STAT3 act STAT1c inactive
CCN(CC)c1ccc(C(=O)Nc2ccccc2)cc1[N+](=O)[O-]	STAT1 act 160 | STAT1 act conf 163 | NFkB act STAT1ct inactive | STAT3 act STAT1c inactive
Cc1ccc(/C=C(\C#N)C(=O)Nc2ccccn2)o1	STAT1 act 187, NF-kB expr up 4.3 | STAT1 act conf 205 | NFkB act STAT1ct 138 | STAT3 act STAT1c 111
Cc1ccc(N=C/C(C(=O)C(F)(F)F)=C(\O)c2ccco2)cc1Cl	STAT1 act 183, NF-kB expr up 6.1, APP 5'UTR act 136 | STAT1 act conf 221 | NFkB act STAT1ct inactive | STAT3 act STAT1c 144
CC(C)(C)C(=O)Nc1nc(-c2ccccc2)ns1	STAT1 act 164.9, NF-kB expr up 5.91, APP 5'UTR act 144.5 | STAT1 act conf 199.8 | NFkB act STAT1ct inactive | STAT3 act STAT1c inactive
C=COCCNC(=S)N1CCOCCOCCN(C(=S)NCCOC=C)CCOCC1	none
CCN1CCN(c2cc(C)c3cc(NC(=S)N4CCCC(C)C4)ccc3n2)CC1 (stereo not given)	none
N#C/C(=C\c1cccs1)C(=O)Nc1nccs1	STAT1 act 207, NF-kB expr up 4.1 | STAT1 act conf 229 | NFkB act STAT1ct 150 | STAT3 act STAT1c 114
CC(NC(=O)COC(=O)C1=COCCO1)C12CC3CC(CC(C3)C1)C2 (stereo not given)	none
CCOc1ccc(OCc2ccc(C(=O)N/N=C(\C)c3ccccn3)cc2)cc1	STAT1 act 168.8 | STAT1 act conf 145.6 | NFkB act STAT1ct 188.2 | STAT3 act STAT1c inactive
NC(=O)NC(=O)COC(=O)CCSc1ccccc1	none
O=C(Nc1ccc2oc(-c3ccccc3)nc2c1)C1CCCO1 (stereo not given)	STAT1 act 155.3, NF-kB expr up 3.65, APP 5'UTR act 146.6 | STAT1 act conf 182.2 | NFkB act STAT1ct 133.7 | STAT3 act STAT1c inactive
CC(=O)Nc1ccc(N=Nc2c(C)[nH]n(C(N)=S)c2=O)cc1	none
O=C(CCS(=O)(=O)c1ccccc1)Nc1ccc(-c2nc3ccccc3s2)cc1	STAT1 act 164.8, NF-kB expr up 7.21, APP 5'UTR act 170.3 | STAT1 act conf 239.9 | NFkB act STAT1ct inactive | STAT3 act STAT1c inactive
O=C(CSc1ccc(C(F)(F)F)cc1[N+](=O)[O-])Nc1ccc2ccccc2c1	none
O=C(NC(=S)Nc1ncccn1)c1ccc(Cl)cc1Cl	STAT1 act 174 | STAT1 act conf 218 | NFkB act STAT1ct inactive | STAT3 act STAT1c inactive
Cc1ccc2nc(-c3ccc(NC(=O)CN4C(=O)NC(C)(c5ccc(OC(F)F)cc5)C4=O)cc3)sc2c1 (stereo not given)	STAT1 act 154.6, APP 5'UTR act 150.0 | STAT1 act conf 185.5 | NFkB act STAT1ct inactive | STAT3 act STAT1c 112.5
CCOC(=O)c1cnc2c(-c3ccccc3)cnn2c1N	STAT1 act 186, NF-kB expr up 7.4 | STAT1 act conf 246 | NFkB act STAT1ct inactive | STAT3 act STAT1c inactive
Oc1ccccc1N=Cc1ccc[nH]1	none
CN(C)c1ccc(/C=N/NC(=O)C2CC2c2ccccc2)cc1 (stereo not given)	none
NS(=O)(=O)c1ccc(N/N=C/c2ccc3c(c2)OCO3)c([N+](=O)[O-])c1	none
NC(=O)c1ccc(N=Nc2c(-c3ccccc3)[nH]n(-c3ccccc3)c2=O)cc1	none
CC(=O)Nc1nc(C)c(-c2csc(Nc3ccccn3)n2)s1	STAT1 act 191.0 | STAT1 act conf 221.1 | NFkB act STAT1ct 142.3 | STAT3 act STAT1c 120.5
O=c1c(C=NCCN2CCNCC2)c(-c2ccccc2)[nH]n1-c1ccc([N+](=O)[O-])cc1	STAT1 act 167.9 | STAT1 act conf 145.4 | NFkB act STAT1ct inactive | STAT3 act STAT1c 120.2
CCOC(=O)c1sc(N/N=C/c2ccccc2)nc1C	STAT1 act 151.9 | STAT1 act conf 182.7 | NFkB act STAT1ct 133.7 | STAT3 act STAT1c inactive
Cc1ccc2oc(-c3ccc(NC(=O)CC(C)C)cc3)nc2c1	STAT1 act 154 | STAT1 act conf 212 | NFkB act STAT1ct inactive | STAT3 act STAT1c inactive
COc1ccc(/C(N)=N/OC(=O)c2cccs2)cc1OC	STAT1 act 159 | STAT1 act conf 140 | NFkB act STAT1ct inactive | STAT3 act STAT1c inactive
CNS(=O)(=O)c1ccc(NC(=S)Nc2ccc3c(c2)OCO3)cc1	none
Cc1ccc(/C=N/NC(=O)c2ccc(Br)o2)s1	none
CCc1ccc(NC(=O)N2CCC(c3ccccc3)C2)cc1 (stereo not given)	STAT1 act 161, NF-kB expr up 4.3, APP 5'UTR act 164 | STAT1 act conf 182 | NFkB act STAT1ct inactive | STAT3 act STAT1c inactive
O=S(=O)(Nc1ccccn1)c1cccc(S(=O)(=O)c2ccc(Br)cc2)c1	none
CC(=O)N=c1sc2ccccc2n1C	none
COc1cc(C(=O)NCCOc2cccc3cccnc23)cc(OC)c1OC	none
CC(=O)c1sc(-c2cccc(Cl)c2)nc1C	none
CC(C)(C)c1ccc2c(c1)C(=O)c1ccccc1C2=O	STAT1 act 161.5, NF-kB expr up 5.27, APP 5'UTR act 162.5 | STAT1 act conf 208.9 | NFkB act STAT1ct inactive | STAT3 act STAT1c inactive
c1ccc2cc(OCc3nc4ccccc4[nH]3)ccc2c1	STAT1 act 163, NF-kB expr up 5.1, APP 5'UTR act 184 | STAT1 act conf 200 | NFkB act STAT1ct inactive | STAT3 act STAT1c inactive
Brc1ccccc1/C=N/Nc1ccc2ccccc2n1	STAT1 act 158, NF-kB expr up 9.4 | STAT1 act conf 191 | NFkB act STAT1ct inactive | STAT3 act STAT1c 146
CCCC(=O)Nc1ccc(-c2nc3cc(C)c(C)cc3o2)cc1	STAT1 act 202, NF-kB expr up 4.7 | STAT1 act conf 224 | NFkB act STAT1ct 141 | STAT3 act STAT1c 122
